# Source: PubChem BioAssay (Broad Institute)
# DYRK1A inh = blocks rat Dyrk1A kinase activity | ADP-Glo luminescence, NFATc1 peptide | inhibition, % at 12.5 µM | actives 0.43% (n = 310,000) | Q63470; in the data active means inhibition above about 50%;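 further: plate controls were vehicle with enzyme for no effect and no enzyme for full effect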
# CDK5 inh = blocks human CDK5/p35 kinase activity; Recombinant CDK5/p35, ADP-Glo luminescence, 60 min; inhibition, % at 10 µM; actives 0.01% (n = 330,000); AID 488839;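 active means highest replicate inhibition of at least 50% and at least 75% of replicates reaching 50%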;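 further: plate controls were DMSO neutral control for no effect and GW8510 at 10 µM for full effect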
# Rtt109 HAT inh = blocks Candida albicans Rtt109/Vps75 acetyltransferase activity | Q5AAJ8 | inhibition, % at 34.9 µM | purified Rtt109/Vps75, ThioGlo CoA-SH fluorescence, 4 h | actives 0.16% (n = 330,000);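 active means inhibition of at least 50% in every replicate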
# dFosB act = mouse delta FosB homodimer activation; P13346; purified delta FosB, TAMRA-CDK5 oligo fluorescence polarization; percent of positive-control signal above neutral wells; activation, % at 25 µM; actives 0.99% (n = 340,000);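 active means mean activation above about 17%, with every replicate also reaching it, limit read from the data, passing the limit was not always enough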
# Target sequence (P13346 whole entry, looked up): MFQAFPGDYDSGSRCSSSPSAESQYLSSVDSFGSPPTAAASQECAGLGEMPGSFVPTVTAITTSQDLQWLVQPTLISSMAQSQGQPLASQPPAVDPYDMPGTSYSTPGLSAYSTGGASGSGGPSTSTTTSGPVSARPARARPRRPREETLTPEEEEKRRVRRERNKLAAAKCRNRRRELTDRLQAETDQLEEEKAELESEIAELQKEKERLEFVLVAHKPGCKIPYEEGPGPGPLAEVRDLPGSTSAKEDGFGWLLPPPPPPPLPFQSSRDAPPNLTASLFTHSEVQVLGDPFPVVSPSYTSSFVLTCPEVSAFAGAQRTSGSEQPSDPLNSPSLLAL
# CAL PDZ FP-1 = blocks peptide binding to the human CAL PDZ domain. Q9HD26. purified CAL PDZ, TMR-peptide fluorescence polarization, 1 h. inhibition, % at 24.9 µM. actives 0.92% (n = 300,000). AID 602252;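 active means mean inhibition of at least 30% with at least half of replicates also reaching 30%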;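 further: 0% = DMSO neutral control and 100% = excess unlabeled competitor peptide PRC23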
# CAL PDZ FP-2 = blocks peptide binding to human CAL PDZ domain; inhibition, % at 20 µM; Q9HD26; AID 504414; purified CAL PDZ, TMR-peptide fluorescence polarization, 1 h; actives 0.02% (n = 330,000);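 active means highest replicate inhibition of at least 40%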;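 further: plate controls were DMSO neutral control wells for no effect and unlabeled competitor peptide control wells for full effect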
#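 Test system: tagged CAL PDZ domain / Buffer or medium: sodium phosphate/NaCl buffer pH 7.4 with TCEP, IgG, Thesit / Reagent: TMR-labelled reporter peptide T*-PRC34 bound in PDZ groove / Compound dosing: single point, 20 µM / Schedule: 1 h incubation at room temperature before polarization reading / Technique: fluorescence polarization (mP) / Benchmarks: unlabelled peptide, DMSO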
# The depositor's hits bear a star; ? = inconclusive; . = not tested or not shown. Only some compounds are listed: those with a hit (about 2.2% of all), similar ones and a draw of the others.
SMILES,DYRK1A inh,CDK5 inh,Rtt109 HAT inh,dFosB act,CAL PDZ FP-1,CAL PDZ FP-2
Cc1ccc(SCC(=O)Nc2ccccc2N2CCOCC2)cc1,-5,1,-2,-11,48*,0
O=C1N/C(=C/c2ccc(N3CCOCC3)o2)C(=O)N1c1cccc(Cl)c1,0,1,5,-5,1,-4
O=C(Nc1c(F)cc(F)cc1Br)c1cc(-c2ccc(O)cc2)on1,15,-1,4,-2,-2,-1
CC(C)CNC(=O)c1cccc(NC(=O)c2ccccc2-c2ccccc2C(=O)O)c1,-5,1,-1,10,89*,.
O=C(CCCn1c(=O)c2sccc2n(Cc2ccc(F)cc2)c1=O)NCc1ccco1,0,-2,3,-7,8,0
CC[n+]1c(/C=C/c2c[nH]c3ccccc23)ccc2cc(C)ccc21,11,3,84*,12,-14,9
COc1ccccc1NC1=C(Cl)C(=O)N(C2CCCCC2)C1=O,1,3,52*,-6,0,-3
CCN(CC(=O)Nc1c(F)cccc1F)C(=O)CCN1C(=O)C2CCCCC2C1=O (stereo not given),-4,3,-5,-4,0,-1
CC(C)CCN1C(=O)c2ccc(C(=O)Nc3ccc(Br)cc3C(=O)O)cc2C1=O,10,0,1,1,.,-1
COc1cc(/C=N/NC(=O)c2ccc(CN3C(=O)c4cccc5cccc3c45)cc2)cc(OC)c1O,-3,0,1,6,50*,6
Cc1ccc(/C=N/NC(=O)c2nnn(-c3nonc3N)c2CN(C)C2CCCCC2)cc1,1,-1,13,5,-7,-2
Cc1cc(C)cc(NC(=O)/C(C#N)=C/c2cn(CC(=O)NCc3ccco3)c3ccccc23)c1,-1,0,23,33*,-2,-3
O=C(CCN1CCN(C(c2ccccc2)c2ccccc2)CC1)N/N=C/c1ccc(O)cc1O,4,-1,28,37*,-2,4
CCOc1cc(-c2noc(CCC(=O)Nc3cccnc3)n2)ccc1OC,-4,0,-2,-4,-4,-1
O=C(NCc1ccncc1)C(=O)C1C(=O)Nc2ccccc21 (stereo not given),19,2,-6,-3,.,0
Nc1ccc2c(c1)C(=O)c1ccccc1-2,7,-4,-4,6,.,1
CC(C)[C@H](CN1CCC[C@H]1CN1C(N)=NC[C@@H]1Cc1ccccc1)N1C[C@@H](Cc2ccccc2)N(CCc2ccc(Cl)c(Cl)c2)C1=N,10,2,-5,15,2,-14
C#CCOCCOCCOCCNc1nc(N2CCN(C(=O)[C@H](CCCCN)n3cc([C@@H](N)CC(C)C)nn3)CC2)nc(N2CCN(C(=O)[C@H](Cc3cc4ccccc4[nH]3)n3cc([C@@H](N)Cc4ccc(O)cc4)nn3)CC2)n1,8,11,?,59*,-2,0
C/C(Cc1ccccc1)=N\NC(=O)CNC(=O)c1ccc(Cl)cc1,-4,2,-2,0,.,0
CCC(=O)Oc1ccc2c(c1)O/C(=C\c1ccco1)C2=O,18,3,-90,-5,.,-2
COc1cc(NC(=O)c2c(F)c(F)c(OC)c(F)c2F)ccc1NC(=O)c1cccs1,-2,-1,1,-7,-4,-1
CC(C)OC(=O)N(C)c1ccc(C(O)(C(F)(F)F)C(F)(F)F)cc1,-14,-1,55*,-10,-5,-1
O=C(NCC(F)(F)F)c1ccc(S(=O)(=O)Nc2ccccc2N2CCCC2)cc1,-1,2,5,53*,4,1
COc1ccc(-n2nc(C(=O)NCC(=O)Nc3ccccn3)c3ccccc3c2=O)cc1Cl,1,1,-45,67*,0,0
NCC(O)COCCC12CC3CC(CC(C3)C1)C2 (stereo not given),1,-1,-2,-2,39*,-2
SMILES,DYRK1A inh,CDK5 inh,Rtt109 HAT inh,dFosB act,CAL PDZ FP-1,CAL PDZ FP-2
CC(Oc1ccc(Cl)cc1C(N)=O)C(=O)N1CCc2ccccc21 (stereo not given),-2,-1,-6,-9,73*,1
COc1cc(OC)cc(C(=O)OC(C)C(=O)NC2CCCc3ccccc32)c1 (stereo not given),.,0,-3,1,61*,0
CCOC(=O)/C=C/C(=O)OCC(=O)Nc1ccc(C)cc1,-2,0,34,-7,7,0
Cc1[nH]c2ccccc2c1C(=O)CCl,3,-2,-10,0,63*,-1
CCOCCn1c(=O)c2c(nc3n2CCN3c2ccc(C)cc2)n(C)c1=O,-2,-2,-19,5,77*,0
CS(=O)(=O)N1CCC(C(=O)NCc2ccc(F)cc2)CC1,1,1,0,0,3,-1
CCC(NC(=O)NCCCn1ccnc1)(C(F)(F)F)C(F)(F)F,-1,6,6,2,-3,0
